Activity calls are given as the source filed them. No cut-off for these calls is given here.
Columns and labels:
Candida parapsilosis = assay: Antimicrobial activity against Candida parapsilosis ATCC 22019 after 24 hrs by twofold serial microdilution method; format: functional, organism-based
[1] = Cytotoxicity against BHK cells assessed as cell viability after 48 to 96 hrs by MTT assay; format: cell-based, Mesocricetus auratus; details: hamster
[2] = Cytotoxicity against bovine MDBK cells assessed as cell viability after 48 to 96 hrs by MTT assay; format: cell-based, Bos taurus; details: cattle
[3] = Antiviral activity against Bovine viral diarrhea virus 1-NADL ATCC VR-534 infected in MDBK cells assessed as protection against virus-induced cytopathogenicity after 3 to 4 days by MTT assay; format: functional, cell-based; details: Bovine viral diarrhea virus isolates and strains, ATCC VR-534, MDBK
Summary of the method: (§1)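 Cells seeded in 96-well plates (BHK 5x10^4, MDBK 3x10^4 cells/well), grown overnight to confluence, infected at m.o.i. 0.01 (BHK for Reo-1, MDBK for BVDV); serial compound dilutions in maintenance medium with 0.5% inactivated FBS added after 1 h; viability by MTT after 3–4 days at 37°C; EC50 for 50% protection by linear regression.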

Escherichia coli [4] = assay: Antimicrobial activity against Escherichia coli NCTC 8196 after 18 hrs by twofold serial microdilution method; format: functional, organism-based
Human alphaherpesvirus 1 = assay: Antiviral activity against Human herpesvirus 1 KOS ATCC VR-1493 infected in African green monkey Vero 76 cells assessed as reduction of virus-plaque formation after 3 days by crystal violet staining; format: functional, organism-based; details: Human alphaherpesvirus 1, KOS ATCC VR1493, Vero, 72 h
Summary of the method: (§2)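 Plaque reduction: Vero-76 at 2x10^5 cells/well grown to confluent monolayers, infected 2 h at 50–100 PFU/well; after removing unadsorbed virus, overlay of D-MEM, 1% inactivated FBS, 0.75% methylcellulose with or without serial compound dilutions; 3 days at 37°C, fixed and stained with crystal violet in 50% ethanol, plaques counted; EC50 by linear regression.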

Candida albicans [5] = assay: Antimicrobial activity against Candida albicans ATCC 90028 after 24 hrs by twofold serial microdilution method; format: functional, organism-based
[6] = tested on: Vesicular stomatitis virus; assay: Antiviral activity against Vesicular stomatitis virus ATCC VR 1540 infected in African green monkey Vero 76 cells assessed as reduction of virus-plaque formation after 2 days by crystal violet staining; format: functional, organism-based; details: ATCC VR 1540, Vero, 48 h
Candida albicans [7] = assay: Antimicrobial activity against Candida albicans ATCC 10231 after 24 hrs by twofold serial microdilution method; format: functional, organism-based
Yellow fever virus = assay: Antiviral activity against Yellow fever virus 17D infected in BHK cells assessed as protection against virus-induced cytopathogenicity after 3 to 4 days by MTT assay; format: functional, cell-based
[8] = Cytotoxicity against African green monkey Vero 76 cells assessed as cell viability after 48 to 96 hrs by crystal violet staining; format: cell-based; details: chlorocebus sabaeus
CCRF-SB = assay: Cytotoxicity against human CCRF-SB cells after 96 hrs by MTT assay; format: functional
Summary of the method: (§3)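 Leukaemia/lymphoma lines seeded at 1×10^5 cells/ml in RPMI-1640 with 10% FCS and penicillin/streptomycin; incubated with serial dilutions at 37°C, 5% CO2; viability by MTT after 96 h; value is concentration reducing proliferation by 50%, with untreated controls undergoing at least three rounds of multiplication.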

Escherichia coli [9] = assay: Antimicrobial activity against Escherichia coli ATCC 25922 after 18 hrs by twofold serial microdilution method; format: functional, organism-based
[10] = tested on: Mammalian orthoreovirus 1; assay: Antiviral activity against Reovirus type-1 ATCC VR-214 infected in BHK cells assessed as protection against virus-induced cytopathogenicity after 3 to 4 days by MTT assay; format: functional, cell-based; details: Mammalian orthoreovirus 1, ATCC VR-214, BHK; summary of the method: as §1
Pseudomonas aeruginosa [11] = assay: Antimicrobial activity against Pseudomonas aeruginosa ATCC 15442 after 18 hrs by twofold serial microdilution method; format: functional, organism-based
Vaccinia virus = assay: Antiviral activity against Human Vaccinia virus ATCC VR-1549 infected in African green monkey Vero 76 cells assessed as reduction of virus-plaque formation after 3 days by crystal violet staining; format: functional, organism-based; details: Orthopoxvirus vaccinia, ATCC VR-1549, Vero, 72 h
[12] = Cytotoxicity against human MT4 cells; format: cell-based
Coxsackievirus B5 = assay: Antiviral activity against Human coxsackievirus B5 ATCC VR-29 infected in African green monkey Vero 76 cells assessed as reduction of virus-plaque formation after 3 days by crystal violet staining; format: functional, organism-based; details: Enterovirus B, ATCC VR-29, Vero, 72 h; summary of the method: as §2
WIL2-NS = assay: Cytotoxicity against human WIL2-NS cells after 96 hrs by MTT assay; format: functional; summary of the method: as §3
Pseudomonas aeruginosa [13] = assay: Antimicrobial activity against Pseudomonas aeruginosa ATCC 27863 after 18 hrs by twofold serial microdilution method; format: functional, organism-based
Poliovirus 1 = assay: Antiviral activity against Poliovirus type 1 ATCC VR-1562 infected in African green monkey Vero 76 cells assessed as reduction of virus-plaque formation after 2 days by crystal violet staining; format: functional, organism-based; details: Enterovirus C, ATCC VR-1562, Vero, 48 h
Escherichia coli [14] = assay: Antimicrobial activity against Escherichia coli ATCC 10538 after 18 hrs by twofold serial microdilution method; format: functional, organism-based
CCRF-CEM = assay: Cytotoxicity against human CCRF-CEM cells after 96 hrs by MTT assay; format: functional; summary of the method: as §3
[15] = tested on: Bordetella bronchiseptica; assay: Antimicrobial activity against Bordetella bronchiseptica ATCC 4617 after 18 hrs by twofold serial microdilution method; format: functional, organism-based
[16] = tested on: Human immunodeficiency virus 1; assay: Antiviral activity against HIV1 3B infected in human MT4 cells assessed as protection against virus-induced cytopathogenicity by MTT assay; format: functional, organism-based; details: Human immunodeficiency virus 1, 3B
Pseudomonas aeruginosa [17] = assay: Antimicrobial activity against Pseudomonas aeruginosa NCTC 6749 after 18 hrs by twofold serial microdilution method; format: functional, organism-based

Q: What does the source list for `FC(F)(F)c1cccc(NC(=S)Nc2ccc(I)cc2)c1`?
A: Activity (Candida parapsilosis): inactive; CC50 [1]: 9.4 µM; CC50 [2]: 9.5 µM; EC50 [3]: > 9.5 µM; Activity (Escherichia coli [4]): inactive; EC50 (Human alphaherpesvirus 1): > 9.5 µM; Activity (Candida albicans [5]): inactive; EC50 [6]: > 9.5 µM; Activity (Candida albicans [7]): inactive; EC50 (Yellow fever virus): > 9.4 µM; CC50 [8]: 9.5 µM; CC50 (CCRF-SB): 9.1 µM; Activity (Escherichia coli [9]): inactive; EC50 [10]: > 9.4 µM; Activity (Pseudomonas aeruginosa [11]): inactive; EC50 (Vaccinia virus): > 9.5 µM; CC50 [12]: 10 µM; EC50 (Coxsackievirus B5): > 9.5 µM; CC50 (WIL2-NS): 8 µM; Activity (Pseudomonas aeruginosa [13]): inactive; EC50 (Poliovirus 1): > 9.5 µM; Activity (Escherichia coli [14]): inactive; CC50 (CCRF-CEM): 8 µM; Activity [15]: inactive; EC50 [16]: > 10.5 µM; Activity (Pseudomonas aeruginosa [17]): inactive

— ChEMBL document CHEMBL3616436, “Synthesis, cytotoxicity and antimicrobial activity of thiourea derivatives incorporating 3-(trifluoromethyl)phenyl moiety” (Eur J Med Chem, 2015)
